Tests used:
U-937 = assay: Cytotoxicity against human U937 cells; assay type: functional, cell-based
In short: (§1)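 ATCC lines kept in RPMI-1640 with 2 mM L-glutamine, sodium bicarbonate, 5% FCS at 37 °C, 5% CO2. Adherent cells trypsinized, and viable cells counted by Trypan blue on a hemocytometer before seeding. MTS (CellTiter 96 AQueous One) metabolic read-out. IC50 is 50% inhibition of metabolic activity from sigmoidal dose-response curves. Triplicates in at least two independent experiments.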

MCF7 = assay: Cytotoxicity against human MCF7 cells; assay type: functional, cell-based; in short: as §1
PC-3 = assay: Cytotoxicity against human PC3 cells; assay type: functional, cell-based; in short: as §1
Jurkat = assay: Cytotoxicity against human Jurkat cells; assay type: functional, cell-based; in short: as §1
A-375 = assay: Cytotoxicity against human A375 cells; assay type: functional, cell-based; in short: as §1
HCT-116 = assay: Cytotoxicity against human HCT116 cells; assay type: functional, cell-based; in short: as §1
MDA-MB-231 = assay: Cytotoxicity against human MDA-MB-231 cells; assay type: functional, cell-based; in short: as §1
[1] = Inhibition of bovine neuronal tubulin polymerization for 60 mins; set-up: species or system Bos taurus
In short: (§2)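 Purified bovine neuronal tubulin reaction mix from a commercial kit, run per the manufacturer. Compound or DMSO vehicle is added at varying concentrations. Polymerization is followed kinetically at 37 °C for 1 h by fluorescence, excitation 360 ± 10 nm and emission 440 ± 10 nm. IC50 is read at the 20 or 60 min time point. Duplicates in one experiment.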

[2] = Inhibition of bovine neuronal tubulin polymerization for 20 mins; set-up: species or system Bos taurus; in short: as §2

| IC50 [1] | IC50 [2] | Compound | IC50 (U-937) | IC50 (MCF7) | IC50 (PC-3) | IC50 (Jurkat) | IC50 (A-375) | IC50 (HCT-116) | IC50 (MDA-MB-231) |
| --- | --- | --- | --- | --- | --- | --- | --- | --- | --- |
|  |  | COc1cccc(C(=O)CN2C(=O)C(=O)c3cc(Br)cc(Br)c32)c1 | 4.7 µM |  |  |  |  |  |  |
|  |  | O=C1C(=O)N(CCc2cccc(Br)c2)c2c(Br)cc(Br)cc21 | 0.78 µM | 4.04 µM | 2.09 µM | 1.21 µM | 3.44 µM | 1.41 µM | 2.72 µM |
| 12 µM | 4.71 µM | O=C1C(=O)N(Cc2cccc3ccccc23)c2c(Br)cc(Br)cc21 | 0.19 µM | 7.71 µM | 1.44 µM | 0.91 µM | 3.95 µM | 1.15 µM | 2.49 µM |
|  |  | COc1ccc(CCN2C(=O)C(=O)c3cc(Br)cc(Br)c32)cc1 | 2.35 µM |  |  | 2.66 µM |  |  | 4.51 µM |
| 1.66 µM | 0.95 µM | CC[C@]1(O)C[C@@H]2CN(CCc3c([nH]c4ccccc34)[C@@](C(=O)OC)(c3cc4c(cc3OC)N(C)[C@H]3[C@@](O)(C(=O)OC)[C@H](OC(C)=O)[C@]5(CC)C=CCN6CC[C@]43[C@@H]65)C2)C1 [VINBLASTINE] |  |  |  |  |  |  |  |
|  |  | COc1cccc(CCN2C(=O)C(=O)c3cc(Br)cc(Br)c32)c1 | 1.07 µM |  |  | 2 µM |  |  | 5.24 µM |
|  |  | O=C(CN1C(=O)C(=O)c2cc(Br)cc(Br)c21)c1ccccc1 | 9.97 µM |  |  |  |  |  |  |
| 6.6 µM | 4.04 µM | O=C1C(=O)N(CCc2ccccc2)c2c(Br)cc(Br)cc21 | 0.78 µM |  |  | 1.52 µM |  |  | 4.35 µM |
|  |  | O=C(CN1C(=O)C(=O)c2cc(Br)cc(Br)c21)c1ccc(Br)cc1 | 9.18 µM |  |  |  |  |  |  |
|  |  | COc1ccc(C(=O)CN2C(=O)C(=O)c3cc(Br)cc(Br)c32)cc1 | 5.32 µM |  |  |  |  |  |  |
|  |  | O=C1C(=O)N(CCc2ccc(Br)cc2)c2c(Br)cc(Br)cc21 | 0.88 µM | 6.02 µM | 2.21 µM | 1.15 µM | 4.34 µM | 1.62 µM | 2.01 µM |
|  |  | O=C(CN1C(=O)C(=O)c2cc(Br)cc(Br)c21)c1cccc(Br)c1 | 6.36 µM |  |  |  |  |  |  |
| 6.47 µM | 2.87 µM | O=C1C(=O)N(Cc2ccc3ccccc3c2)c2c(Br)cc(Br)cc21 | 0.74 µM | 3.5 µM | 2.29 µM | 0.41 µM | 6.56 µM | 1.51 µM | 2.56 µM |

— ChEMBL document CHEMBL1143945, “N-phenethyl and N-naphthylmethyl isatins and analogues as in vitro cytotoxic agents” (Bioorg Med Chem, 2008)
